Here are results for 15 molecules from publication PMC8273112 (ACS Infectious Diseases, 2021).

Series [1] concerns P. falciparum A6 (SB1-A6). The series can be described thus: SYBR Green growth inhibition assay, P. falciparum A6. The class given is cell-based, Plasmodium falciparum. As to conditions: read-out: IC50 A6, 72 h. Put shortly:
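Asynchronous parasites grown in human erythrocytes in RPMI-1640 with HEPES, hypoxanthine and Albumax II under 5% O2/5% CO2/90% N2 at 37 °C. Test compound in 2-fold serial dilution from 20 μM, run in quadruplicate, at 2% hematocrit and 0.2% starting parasitemia for 72 h. SYBR Green I lysis dye added for ≥1 h in the dark. Fluorescence read at 497/520 nm, normalized to untreated wells and plotted against log concentration.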

The subject of series [2] is P. falciparum strain Tm90–C2B. The series can be described thus: SYBR Green growth inhibition assay, P. falciparum Tm90-C2B. The class given is cell-based, Plasmodium falciparum. Particulars: read-out: IC50 Tm90–C2B. The method, boiled down:
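Human erythrocytes (≤28 days old), 2% hematocrit, asynchronous culture at 0.2% initial parasitemia, in RPMI-1640 with HEPES, hypoxanthine, glucose, glutamine and Albumax II. 2-fold serial dilution starting at 20 μM, quadruplicate. Incubated 72 h at 37 °C under 5% O2/5% CO2/90% N2. SYBR Green I dye-detergent added for at least 1 h in the dark; fluorescence read at 497/520 nm, normalized to untreated wells, plotted against log concentration.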

The next series relates to HepG2 cells. The series can be described thus: HepG2 cytotoxicity assay. The format is cell-based, human. Particulars: read-out: IC50 cytotoxicity, 24 h drug, 24 h recovery.
The test system of series [3] is Plasmodium falciparum strain Dd2. The series can be described thus: SYBR Green growth inhibition assay, P. falciparum Dd2. The format is cell-based.
The test system of series [4] is Plasmodium falciparum strain D6. The series can be described thus: SYBR Green growth inhibition assay, P. falciparum D6. As to conditions: read-out: IC50 D6. The class given is cell-based.
The nature of series [5]: Murine microsomal stability. The format is in vitro ADME. Particulars: mouse, pooled murine liver microsomes; for CLint scaled at 1 μM: pH 7.4; for half-life at 1 μM: pH 7.4, murine microsomal stability, t1/2, 1 μM, 0.5 mg/mL protein, 37 °C, 1 h, NADPH.
The subject of series [6] is Plasmodium yoelii. The series can be described thus: Modified 4-day Peters test, murine malaria. The class given is in vivo, Plasmodium yoelii in mice. As to conditions: for P. yoelii ED50 / P. yoelii ED90: oral gavage days 1–4, parasitemia day 5, mice; for P. yoelii NRD (nonrecrudescence dose, cure dose): oral gavage up to 25 mg/kg/day, no parasites at day 30.
A short description of a further series: HepG2 cytotoxicity assay. Particulars: human, HepG2 cells. The format is cell-based, human.
Series [7] relates to Plasmodium yoelii. Particulars: at any dose level; no reference given; cited from earlier work.
The mark [8] stands for this setting: in-house derived mutant line resistant to respiratory antagonists.
[9] abbreviates: multidrug-resistant clinical isolate also resistant to atovaquone, 72 h.
Where [10] appears, read: read-out: IC50 Dd2, multidrug-resistant P. falciparum strain Dd2, 72 h.
The mark [11] stands for this setting: P. falciparum pan-sensitive strain D6, 72 h, average of two to four determinations.
[12] abbreviates: Plasmodium falciparum, TM90, 72 h.
Setting [13] is: Plasmodium falciparum, DD2, 48 h, read-out: IC50 Dd2, 48 h.
[14] abbreviates: Plasmodium falciparum, DD2, 72 h, read-out: IC50 Dd2.
Where [15] appears, read: Plasmodium falciparum, DD2, 72 h, read-out: IC50 Dd2, 72 h.
Setting [16] is: Plasmodium falciparum, DD2, 96 h, read-out: IC50 Dd2, 96 h.
Setting [17] is: Plasmodium falciparum, D6, 72 h.

Counter-ions that a name gives are not always drawn. Like-named read-outs stand apart in the source and are kept apart here.

In the case of `N=C(NN=Cc1ccc(-c2ccccc2)cc1)NN=Cc1ccc(-c2ccccc2)cc1` [Compound 26, 2,2′-Bis[(4-diphenyl)methylene]carbonimidic Dihydrazide Hydrochloride], the IC50 in [1] (setting [8]) is 33 nM; in [2] (setting [9]), 71 nM; with HepG2 cells it was greater than 200000 nM; in series [3] (setting [10]) it was 87 nM; in series [4] (setting [11]), 15 nM.

Turning to `N=C(NN=Cc1ccc(S(N)(=O)=O)cc1)NN=Cc1ccc(S(N)(=O)=O)cc1` [Compound 31, 2,2′-Bis[(4-sulphonamidophenyl)methylene]carbonimidic Dihydrazide Hydrochloride], the IC50 in series [1] (setting [8]) was greater than 5000 nM; in series [2] (setting [9]), greater than 5000 nM; with HepG2 cells it was greater than 200000 nM; in series [3] (setting [10]), greater than 5000 nM; in series [4] (setting [11]) it was greater than 5000 nM.

As to `Cl.N=C(N/N=C/c1ccc(OC(F)(F)F)cc1)N/N=C/c1ccc(OC(F)(F)F)cc1` [Compound 16, 2,2′-Bis[(4-trifluoromethoxyphenyl)methylene]carbonimidic Dihydrazide Hydrochloride], the IC50 is 52 nM in [1] (Plasmodium falciparum); 114 nM in [2] (setting [12]); 410 nM in series [3] (setting [13]); 83 nM in [3] (setting [14]); 195 nM in series [3] (setting [15]); 192 nM in series [3] (setting [16]). Moreover, the IC50 in series [4] (setting [17]) turned out to be 39 nM. Besides, the CLint scaled at 1 μM in [5] stood at 31.7 mL/min/kg. In series [5], the half-life at 1 μM is greater than 2.5 h. The “P. yoelii ED50” value with Plasmodium yoelii [6] was determined as 1.2 mg/kg/day. Besides, the “P. yoelii ED90” value with Plasmodium yoelii [6] is 3.7 mg/kg/day. For the same molecule, the “P. yoelii NRD (nonrecrudescence dose, cure dose)” value (shortened to “P. yoelii NRD”) with Plasmodium yoelii [6] is reported as 12.5 mg/kg/day.

With `N=C(NN=Cc1ccc(-n2cnnn2)cc1)NN=Cc1ccc(-n2cnnn2)cc1` [Compound 35, 2,2′-Bis[(4-tetrazole-1-phenyl)methylene]carbonimidic Dihydrazide Hydrochloride], the IC50 in series [1] (setting [8]) is greater than 5000 nM; in series [2] (setting [9]), greater than 5000 nM; in the series with HepG2 cells it was greater than 200000 nM; in series [3] (setting [10]), greater than 5000 nM; in [4] (setting [11]), 838 nM.

For `O=C1C(O)=C([C@H]2CC[C@H](c3ccc(Cl)cc3)CC2)C(=O)c2ccccc21` [atovaquone, reference compound], the IC50 in series [1] (Plasmodium falciparum) is greater than 5000 nM; in series [2] (setting [12]) it was greater than 5000 nM; in series [3] (setting [14]) it was less than 1 nM; in series [4] (setting [17]), less than 1 nM. This molecule also came in with an IC50 at 24 h in the series “HepG2 cytotoxicity assay” of 72000 nM.

As to `Cl.N#Cc1cc(/C=N/NC(=N)N/N=C/c2ccc(F)c(C#N)c2)ccc1F` [Compound 1, 2,2′-Bis[(3-cyano-4-fluorophenyl)methylene]carbonimidic Dihydrazide Hydrochloride], the IC50 was found to be 14 nM in series [1] (Plasmodium falciparum), 16 nM in series [2] (setting [12]), 12 nM in [3] (setting [14]) and 4 nM in series [4] (setting [17]). In addition, the CLint scaled at 1 μM in series [5] worked out at 29.3 mL/min/kg. Also, the half-life at 1 μM in series [5] is greater than 2.5 h. In addition, the “P. yoelii ED90” value with Plasmodium yoelii [6] was 0.28 mg/kg/day.

With `CCN(CC)CCCC(C)Nc1ccnc2cc(Cl)ccc12` (stereo not shown) [chloroquine, reference compound], the IC50 in [1] (Plasmodium falciparum) was 16 nM; in [2] (setting [12]), 297 nM; in series [3] (setting [14]), 70 nM. Besides, the “cure in P. yoelii model” value in the series with Plasmodium yoelii [7] is reported as “not curative”. This molecule also registered an IC50 at 24 h in “HepG2 cytotoxicity assay” of 181000 nM.

With `Cl.N#Cc1ccc(C=NNC(=N)NN=Cc2ccc(C#N)cc2)cc1` [Compound 22, 2,2′-Bis[(4-cyanophenyl)methylene]carbonimidic Dihydrazide Hydrochloride], the IC50 came to 76 nM in series [1] (Plasmodium falciparum), 312 nM in series [2] (setting [12]), 166 nM in series [3] (setting [14]) and 58 nM in series [4] (setting [17]). The IC50 at 24 h in the series “HepG2 cytotoxicity assay” was greater than 200000 nM. Further, the “P. yoelii ED50” value with Plasmodium yoelii [6] turned out to be 2.7 mg/kg/day. Moreover, the “P. yoelii ED90” value in the series on Plasmodium yoelii [6] worked out at 7.7 mg/kg/day. The “P. yoelii NRD” value in the series with Plasmodium yoelii [6] is recorded as greater than 25 mg/kg/day.

`N=C(NN=Cc1ccc([N+](=O)[O-])cc1)NN=Cc1ccc([N+](=O)[O-])cc1` [Compound 27, 2,2′-Bis[(4-nitrophenyl)methylene]carbonimidic Dihydrazide Hydrochloride]: the half-maximal inhibitory concentration (IC50) turned out to be 85 nM in [1] (Plasmodium falciparum), 247 nM in [2] (setting [12]), 198 nM in [3] (setting [14]) and 96 nM in [4] (setting [17]). Moreover, the IC50 at 24 h in “HepG2 cytotoxicity assay” was greater than 200000 nM.

For the molecule `N=C(NN=Cc1ccc2c(c1)OC(F)(F)O2)NN=Cc1ccc2c(c1)OC(F)(F)O2` [Compound 36, 2,2′-Bis{[4-(2,2-difluoro-2,3-dioxazolo)]phenyl}methylene]carbonimidic Dihydrazide Hydrochloride], the IC50 is 235 nM in series [1] (setting [8]); 905 nM in series [2] (setting [9]); greater than 200000 nM in the series with HepG2 cells; 800 nM in series [3] (setting [10]); 250 nM in series [4] (setting [11]).

In the case of “2,2′-Bis[(4-carbonamidophenyl)methylene]carbonimidic Dihydrazide Hydrochloride [Compound 30]”, the IC50 in [1] (setting [8]) was 516 nM; in series [2] (setting [9]) it was 727 nM; in the series with HepG2 cells, 42000 nM; in series [3] (setting [10]) it was 405 nM; in series [4] (setting [11]), 527 nM.

On to `N=C(NN=Cc1ccc(C(=O)O)cc1)NN=Cc1ccc(C(=O)O)cc1` [Compound 29, 2,2′-Bis[(phenyl-4-carbonate)methylene]carbonimidic Dihydrazide Hydrochloride], for which the IC50 in series [1] (setting [8]) is greater than 5000 nM; in [2] (setting [9]), greater than 5000 nM; in the series with HepG2 cells, greater than 200000 nM; in series [3] (setting [10]), greater than 5000 nM; in series [4] (setting [11]) it was greater than 5000 nM.

Consider `Cl.N#Cc1cccc(/C=N/NC(=N)N/N=C/c2cccc(C#N)c2)c1` [Compound 21, 2,2′-Bis[(3-cyanophenyl)methylene]carbonimidic Dihydrazide Hydrochloride], for which the IC50 in series [1] (Plasmodium falciparum) was found to be 24 nM; in series [2] (setting [12]) it was 31 nM; in series [3] (setting [13]), 31 nM; in [3] (setting [14]) it was 20 nM; in [3] (setting [15]) it was 21 nM; in [3] (setting [16]) it was 22 nM. The IC50 in [4] (setting [17]) was determined as 7 nM. In series [5], the CLint scaled at 1 μM is 93.8 mL/min/kg. The half-life at 1 μM in [5] is 0.97 h. Moreover, in the series with Plasmodium yoelii [6], the “P. yoelii ED50” value amounted to 7.1 mg/kg/day. For the same molecule, the “P. yoelii ED90” value in the series on Plasmodium yoelii [6] is 9.4 mg/kg/day. Further, the “P. yoelii NRD” value in the series on Plasmodium yoelii [6] is greater than 25 mg/kg/day.

Regarding `N=C(NN=Cc1cccc(-n2cnnn2)c1)NN=Cc1cccc(-n2cnnn2)c1` [Compound 34, 2,2′-Bis[(3-tetrazole-1-phenyl)methylene]carbonimidic Dihydrazide Hydrochloride], the IC50 in series [1] (setting [8]) is 4790 nM; in series [2] (setting [9]), greater than 5000 nM; with HepG2 cells, 107000 nM; in [3] (setting [10]), greater than 5000 nM; in series [4] (setting [11]), 1640 nM.

With `N=C(NN=Cc1ccc(O)cc1)NN=Cc1ccc(O)cc1` [Compound 25, 2,2′-Bis[(4-phenol)methylene]carbonimidic Dihydrazide Hydrochloride], the IC50 in series [1] (setting [8]) worked out at 278 nM; in series [2] (setting [9]), 286 nM; in the series on HepG2 cells, 39000 nM; in [3] (setting [10]) it was 240 nM; in series [4] (setting [11]), 143 nM.
